Source: ChEMBL document CHEMBL3397040, “Synthesis and antitumor activity of novel per-butyrylated glycosides of podophyllotoxin and its derivatives” (Bioorg Med Chem, 2015)

Columns and labels:
Format in all cases: functional, cell-based
[1] = Anticancer activity against human HL60 cells after 48 hrs by MTT assay; conditions: HL-60, 48 h
Outline: (§1)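 Cells grown in RPMI-1640 or DMEM with 10% FBS at 37 °C, 5% CO2. Seeded at 1 × 10^5 cells/mL in 100 µL per well. Adherent lines were allowed to attach for 12 h before drug; suspension cells were seeded just before drug. Triplicate exposure to a range of compound concentrations for 48 h. MTT (100 µg/well) was added for 4 h at 37 °C, cells lysed with SDS, and OD read at 595 nm.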

[2] = Anticancer activity against human SMMC7721 cells after 48 hrs by MTT assay; conditions: SMMC-7721, 48 h; outline: as §1
A549 = experiment: Anticancer activity against human A549 cells after 48 hrs by MTT assay; conditions: A549, 48 h; outline: as §1
MCF7 = experiment: Anticancer activity against human MCF7 cells after 48 hrs by MTT assay; conditions: MCF7, 48 h; outline: as §1
SW480 = experiment: Anticancer activity against human SW480 cells after 48 hrs by MTT assay; conditions: SW480, 48 h; outline: as §1

CCCC(=O)OC[C@H]1O[C@H](O[C@@H]2c3cc4c(cc3[C@@H](c3cc(OC)c(OC)c(OC)c3)[C@H]3C(=O)OC[C@@H]32)OCO4)[C@H](OC(=O)CCC)[C@@H](OC(=O)CCC)[C@@H]1OC(=O)CCC
IC50 [1]: > 40 µM | IC50 [2]: > 40 µM | IC50 (A549): > 40 µM | IC50 (MCF7): > 40 µM | IC50 (SW480): > 40 µM

CCCC(=O)OC[C@H]1O[C@H](O[C@@H]2c3cc4c(cc3[C@@H](c3cc(OC)c(OC)c(OC)c3)[C@H]3C(=O)OC[C@@H]32)OCO4)[C@H](OC(=O)CCC)[C@@H](OC(=O)CCC)[C@H]1OC(=O)CCC
IC50 [1]: 0.14 µM | IC50 [2]: 0.62 µM | IC50 (A549): 0.61 µM | IC50 (MCF7): 1.27 µM | IC50 (SW480): 1.65 µM

CCCC(=O)OC[C@H]1O[C@H](O[C@@H]2c3cc4c(cc3[C@@H](c3cc(OC)c(OC)c(OC)c3)[C@H]3C(=O)OC[C@@H]32)OCO4)[C@@H](OC(=O)CCC)[C@@H](OC(=O)CCC)[C@@H]1OC(=O)CCC
IC50 [1]: > 40 µM | IC50 [2]: > 40 µM | IC50 (A549): > 40 µM | IC50 (MCF7): > 40 µM | IC50 (SW480): > 40 µM

CCCC(=O)O[C@@H]1[C@@H](OC(=O)CCC)[C@H](C)O[C@@H](O[C@@H]2c3cc4c(cc3[C@@H](c3cc(OC)c(OC)c(OC)c3)[C@H]3C(=O)OC[C@@H]32)OCO4)[C@@H]1OC(=O)CCC
IC50 [1]: 5.32 µM | IC50 [2]: 15.2 µM | IC50 (A549): 7.62 µM | IC50 (MCF7): 13.5 µM | IC50 (SW480): 16.8 µM

CCCC(=O)O[C@@H]1[C@@H](O[C@@H]2c3cc4c(cc3[C@@H](c3cc(OC)c(OC)c(OC)c3)[C@H]3C(=O)OC[C@@H]32)OCO4)OC[C@@H](OC(=O)CCC)[C@@H]1OC(=O)CCC
IC50 [1]: 0.6 µM | IC50 [2]: 0.78 µM | IC50 (A549): 0.61 µM | IC50 (MCF7): 1.42 µM | IC50 (SW480): 1.11 µM

CCCC(=O)OC[C@H]1O[C@H](O[C@H]2[C@H](OC(=O)CCC)[C@@H](OC(=O)CCC)[C@@H](O[C@@H]3c4cc5c(cc4[C@@H](c4cc(OC)c(OC)c(OC)c4)[C@H]4C(=O)OC[C@@H]43)OCO5)O[C@@H]2COC(=O)CCC)[C@H](OC(=O)CCC)[C@@H](OC(=O)CCC)[C@@H]1OC(=O)CCC
IC50 [1]: > 40 µM | IC50 [2]: > 40 µM | IC50 (A549): > 40 µM | IC50 (MCF7): > 40 µM | IC50 (SW480): > 40 µM

CCCC(=O)OC[C@H]1O[C@@H](O[C@H]2[C@H](OC(=O)CCC)[C@@H](OC(=O)CCC)[C@@H](O[C@@H]3c4cc5c(cc4[C@@H](c4cc(OC)c(OC)c(OC)c4)[C@H]4C(=O)OC[C@@H]43)OCO5)O[C@@H]2COC(=O)CCC)[C@H](OC(=O)CCC)[C@@H](OC(=O)CCC)[C@H]1OC(=O)CCC
IC50 [1]: > 40 µM | IC50 [2]: > 40 µM | IC50 (A549): > 40 µM | IC50 (MCF7): > 40 µM | IC50 (SW480): > 40 µM

CCCC(=O)OC[C@H]1O[C@H](O[C@@H]2c3cc4c(cc3[C@@H](c3cc(OC)c(O)c(OC)c3)[C@H]3C(=O)OC[C@@H]32)OCO4)[C@H](OC(=O)CCC)[C@@H](OC(=O)CCC)[C@@H]1OC(=O)CCC
IC50 [1]: 16.9 µM | IC50 [2]: 16.8 µM | IC50 (A549): 16 µM | IC50 (MCF7): 39.1 µM | IC50 (SW480): 38.7 µM

CCCC(=O)OC[C@H]1O[C@H](O[C@@H]2c3cc4c(cc3[C@@H](c3cc(OC)c(O)c(OC)c3)[C@H]3C(=O)OC[C@@H]32)OCO4)[C@H](OC(=O)CCC)[C@@H](OC(=O)CCC)[C@H]1OC(=O)CCC
IC50 [1]: 4.89 µM | IC50 [2]: 3.78 µM | IC50 (A549): 5.7 µM | IC50 (MCF7): 5.67 µM | IC50 (SW480): 10.7 µM

CCCC(=O)OC[C@H]1O[C@H](O[C@@H]2c3cc4c(cc3[C@@H](c3cc(OC)c(O)c(OC)c3)[C@H]3C(=O)OC[C@@H]32)OCO4)[C@@H](OC(=O)CCC)[C@@H](OC(=O)CCC)[C@@H]1OC(=O)CCC
IC50 [1]: 2.71 µM | IC50 [2]: 3.84 µM | IC50 (A549): 3.1 µM | IC50 (MCF7): 7.5 µM | IC50 (SW480): 4.85 µM

CCCC(=O)O[C@@H]1[C@@H](OC(=O)CCC)[C@H](C)O[C@@H](O[C@@H]2c3cc4c(cc3[C@@H](c3cc(OC)c(O)c(OC)c3)[C@H]3C(=O)OC[C@@H]32)OCO4)[C@@H]1OC(=O)CCC
IC50 [1]: 2.54 µM | IC50 [2]: 2.68 µM | IC50 (A549): 3.52 µM | IC50 (MCF7): 4.71 µM | IC50 (SW480): 5.05 µM

CCCC(=O)O[C@@H]1[C@@H](O[C@@H]2c3cc4c(cc3[C@@H](c3cc(OC)c(O)c(OC)c3)[C@H]3C(=O)OC[C@@H]32)OCO4)OC[C@@H](OC(=O)CCC)[C@@H]1OC(=O)CCC
IC50 [1]: 26.5 µM | IC50 [2]: 17.1 µM | IC50 (A549): 23.2 µM | IC50 (MCF7): 29.3 µM | IC50 (SW480): > 40 µM

CCCC(=O)OC[C@H]1O[C@H](O[C@H]2[C@H](OC(=O)CCC)[C@@H](OC(=O)CCC)[C@@H](O[C@@H]3c4cc5c(cc4[C@@H](c4cc(OC)c(O)c(OC)c4)[C@H]4C(=O)OC[C@@H]43)OCO5)O[C@@H]2COC(=O)CCC)[C@H](OC(=O)CCC)[C@@H](OC(=O)CCC)[C@@H]1OC(=O)CCC
IC50 [1]: > 40 µM | IC50 [2]: > 40 µM | IC50 (A549): > 40 µM | IC50 (MCF7): > 40 µM | IC50 (SW480): > 40 µM

CCCC(=O)OC[C@H]1O[C@@H](O[C@H]2[C@H](OC(=O)CCC)[C@@H](OC(=O)CCC)[C@@H](O[C@@H]3c4cc5c(cc4[C@@H](c4cc(OC)c(O)c(OC)c4)[C@H]4C(=O)OC[C@@H]43)OCO5)O[C@@H]2COC(=O)CCC)[C@H](OC(=O)CCC)[C@@H](OC(=O)CCC)[C@H]1OC(=O)CCC
IC50 [1]: 9.59 µM | IC50 [2]: 20.2 µM | IC50 (A549): 18.6 µM | IC50 (MCF7): > 40 µM | IC50 (SW480): > 40 µM

CCCC(=O)OC[C@H]1O[C@@H](O[C@@H]2c3cc4c(cc3[C@@H](c3cc(OC)c(OC)c(OC)c3)[C@H]3C(=O)OC[C@@H]32)OCO4)[C@H](OC(=O)CCC)[C@@H](OC(=O)CCC)[C@@H]1OC(=O)CCC
IC50 [1]: 0.61 µM | IC50 [2]: 0.83 µM | IC50 (A549): 1.12 µM | IC50 (MCF7): 1.69 µM | IC50 (SW480): 1.26 µM

CCCC(=O)OC[C@H]1O[C@@H](O[C@@H]2c3cc4c(cc3[C@@H](c3cc(OC)c(OC)c(OC)c3)[C@H]3C(=O)OC[C@@H]32)OCO4)[C@H](OC(=O)CCC)[C@@H](OC(=O)CCC)[C@H]1OC(=O)CCC
IC50 [1]: 3.15 µM | IC50 [2]: 18.1 µM | IC50 (A549): 17.8 µM | IC50 (MCF7): 22.1 µM | IC50 (SW480): 26.5 µM

COc1cc([C@@H]2c3cc4c(cc3[C@@H](O[C@@H]3O[C@@H]5CO[C@@H](C)O[C@H]5[C@H](O)[C@H]3O)[C@H]3COC(=O)[C@H]23)OCO4)cc(OC)c1O [ETOPOSIDE]
IC50 [1]: 0.31 µM | IC50 [2]: 8.12 µM | IC50 (A549): 11.9 µM | IC50 (MCF7): 32.8 µM | IC50 (SW480): 17.1 µM
